The results in this text go back to ChEMBL document CHEMBL4346670, “Discovery of Novel Janus Kinase (JAK) and Histone Deacetylase (HDAC) Dual Inhibitors for the Treatment of Hematological Malignancies” (J Med Chem, 2019).

For series [1], the system named is MOLT-4. The experiment in a line: Antiproliferative activity against human MOLT4 cells assessed as reduction in cell viability after 48 hrs by MTT assay. Type of series: functional, cell-based. The settings on record: MOLT-4, 48 h. Put shortly: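 Cells kept in RPMI1640 with 10% FBS at 37 °C, 5% CO2. Seeded and grown for 12 h, then exposed to a range of compound concentrations for 48 h. 0.5% MTT added for 4 h, formazan dissolved in DMSO, absorbance read at 570 nm.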
A general note: Formazan colour is commonly taken as a measure of viable cells.

For series [2], the system named is HEL. The experiment in a line: Induction of apoptosis in HEL cells assessed as late apoptotic cells at 1 uM after 24 hrs by Annexin-V/propidium iodide staining-based flow cytometric analysis (reference value: 0.023%). Type of series: functional, Homo sapiens. (Flow cytometry measures light scatter and fluorescence of single cells or particles in a stream.)
For series [3], the target named is T1, Tyrosine-protein kinase JAK3 (Homo sapiens, UniProt P52333).
T1 sequence (P52333 whole entry): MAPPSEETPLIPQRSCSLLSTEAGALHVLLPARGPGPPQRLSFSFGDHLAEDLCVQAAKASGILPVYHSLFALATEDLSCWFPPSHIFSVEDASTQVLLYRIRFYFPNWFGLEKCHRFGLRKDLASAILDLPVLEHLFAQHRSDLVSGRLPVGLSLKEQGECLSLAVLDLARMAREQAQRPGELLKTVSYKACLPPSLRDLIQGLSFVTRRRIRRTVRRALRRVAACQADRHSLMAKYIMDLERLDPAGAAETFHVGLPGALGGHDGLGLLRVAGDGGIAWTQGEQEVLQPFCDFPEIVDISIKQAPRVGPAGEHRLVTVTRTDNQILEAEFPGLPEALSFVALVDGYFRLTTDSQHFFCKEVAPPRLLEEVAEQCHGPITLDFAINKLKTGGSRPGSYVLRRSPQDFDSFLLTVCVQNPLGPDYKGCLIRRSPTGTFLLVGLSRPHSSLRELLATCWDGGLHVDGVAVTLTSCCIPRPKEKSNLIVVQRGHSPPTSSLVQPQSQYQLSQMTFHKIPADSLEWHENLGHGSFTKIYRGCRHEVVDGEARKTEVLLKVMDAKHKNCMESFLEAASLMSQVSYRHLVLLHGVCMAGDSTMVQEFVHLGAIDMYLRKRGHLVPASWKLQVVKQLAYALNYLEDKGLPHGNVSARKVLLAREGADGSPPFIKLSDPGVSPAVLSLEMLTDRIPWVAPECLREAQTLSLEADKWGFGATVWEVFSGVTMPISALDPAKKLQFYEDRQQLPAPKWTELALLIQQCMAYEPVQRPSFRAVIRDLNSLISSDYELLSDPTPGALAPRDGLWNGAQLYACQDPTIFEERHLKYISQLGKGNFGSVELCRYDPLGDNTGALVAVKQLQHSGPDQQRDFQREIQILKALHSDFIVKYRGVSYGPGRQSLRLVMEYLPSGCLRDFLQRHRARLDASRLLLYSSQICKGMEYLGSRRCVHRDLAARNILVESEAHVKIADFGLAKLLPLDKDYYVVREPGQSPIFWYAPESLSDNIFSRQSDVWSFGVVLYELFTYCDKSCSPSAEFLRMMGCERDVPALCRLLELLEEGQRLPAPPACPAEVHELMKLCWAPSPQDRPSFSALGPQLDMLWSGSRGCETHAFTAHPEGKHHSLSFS
The experiment in a line: Inhibition of recombinant human JAK3 using Ulight-CAGAGAIETDKEYYTVKD as substrate measured after 60 mins by LANCE assay. A general note: TR-FRET usually uses a lanthanide donor and a delayed reading to cut background.

Series [4] has as its system K562. The experiment in a line: Induction of apoptosis in human K562 cells assessed as early apoptotic cells at 1 uM after 24 hrs by Annexin-V/propidium iodide staining-based flow cytometric analysis (reference value: 7.55%). Type of series: functional.
Series [5] deals with cAMP-dependent protein kinase catalytic subunit PRKX (Homo sapiens) (UniProt P51817). The experiment in a line: Inhibition of recombinant human PRKX at 20 nM using Ulight-RRRSLLE as substrate measured after 30 mins by LANCE method relative to control.
cAMP-dependent protein kinase catalytic subunit PRKX (Homo sapiens), sequence (P51817 whole entry): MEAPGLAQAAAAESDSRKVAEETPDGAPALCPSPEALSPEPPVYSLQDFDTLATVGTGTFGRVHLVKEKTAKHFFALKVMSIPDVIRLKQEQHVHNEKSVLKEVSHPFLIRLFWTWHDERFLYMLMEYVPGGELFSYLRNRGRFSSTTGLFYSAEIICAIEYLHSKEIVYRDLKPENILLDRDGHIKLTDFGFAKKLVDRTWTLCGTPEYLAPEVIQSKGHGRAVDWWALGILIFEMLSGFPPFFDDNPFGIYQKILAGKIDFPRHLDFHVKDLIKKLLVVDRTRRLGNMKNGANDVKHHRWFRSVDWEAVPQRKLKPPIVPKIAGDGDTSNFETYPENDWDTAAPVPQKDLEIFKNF
Series [6] addresses Vascular endothelial growth factor receptor 3 (Homo sapiens) (UniProt P35916). The experiment in a line: Inhibition of recombinant human FLT4 at 20 nM using Ulight-CAGAGAIETDKEYYTVKD as substrate measured after 90 mins by LANCE method relative to control. Put shortly:
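Part of an 85-kinase selectivity panel run by a contract lab. The test compound was screened at 20 nM and 200 nM against human recombinant kinases. Activity was quantified as phosphorylation of a ULight-labelled peptide substrate, read by LANCE detection. Percent inhibition was taken relative to control. The method is the same one used for JAKs.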

Series [7] is described as follows: MRT (0 to t) in CD1(ICR) mouse at 1 mg/kg, ip by LC-MS/MS analysis. Type of series: ADME, organism-based. The settings on record: in vivo.
In series [8] the target is Testis-specific serine/threonine-protein kinase 1 (Homo sapiens) (UniProt Q9BXA7). Description: Inhibition of recombinant human TSSK1 at 20 nM using Ulight-RRRSLLE as substrate measured after 60 mins by LANCE method relative to control.
Testis-specific serine/threonine-protein kinase 1 (Homo sapiens), sequence (Q9BXA7 whole entry): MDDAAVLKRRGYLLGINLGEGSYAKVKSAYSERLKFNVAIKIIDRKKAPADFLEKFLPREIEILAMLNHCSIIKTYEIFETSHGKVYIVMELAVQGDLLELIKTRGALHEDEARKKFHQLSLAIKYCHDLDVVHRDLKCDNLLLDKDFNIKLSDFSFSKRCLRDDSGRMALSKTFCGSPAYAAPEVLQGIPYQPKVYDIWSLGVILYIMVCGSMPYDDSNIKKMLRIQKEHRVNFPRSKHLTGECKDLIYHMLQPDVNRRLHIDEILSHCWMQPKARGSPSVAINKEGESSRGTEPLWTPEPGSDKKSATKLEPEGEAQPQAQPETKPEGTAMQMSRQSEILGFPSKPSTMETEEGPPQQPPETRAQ
For series [9], the species on record is Homo sapiens. The experiment in a line: Inhibition of recombinant human PKA at 20 nM using Ulight-RRRSLLE peptide as substrate measured after 10 mins by LANCE assay relative to control.
For series [10], the target named is Ribosomal protein S6 kinase alpha-4 (Homo sapiens) (UniProt O75676). The experiment in a line: Inhibition of recombinant human MSK2 at 20 nM using biotinyl-beta […] AAAARARTSSFAEPG after 15 mins by HTRF method relative to control.
Ribosomal protein S6 kinase alpha-4 (Homo sapiens), sequence (O75676 whole entry, looked up): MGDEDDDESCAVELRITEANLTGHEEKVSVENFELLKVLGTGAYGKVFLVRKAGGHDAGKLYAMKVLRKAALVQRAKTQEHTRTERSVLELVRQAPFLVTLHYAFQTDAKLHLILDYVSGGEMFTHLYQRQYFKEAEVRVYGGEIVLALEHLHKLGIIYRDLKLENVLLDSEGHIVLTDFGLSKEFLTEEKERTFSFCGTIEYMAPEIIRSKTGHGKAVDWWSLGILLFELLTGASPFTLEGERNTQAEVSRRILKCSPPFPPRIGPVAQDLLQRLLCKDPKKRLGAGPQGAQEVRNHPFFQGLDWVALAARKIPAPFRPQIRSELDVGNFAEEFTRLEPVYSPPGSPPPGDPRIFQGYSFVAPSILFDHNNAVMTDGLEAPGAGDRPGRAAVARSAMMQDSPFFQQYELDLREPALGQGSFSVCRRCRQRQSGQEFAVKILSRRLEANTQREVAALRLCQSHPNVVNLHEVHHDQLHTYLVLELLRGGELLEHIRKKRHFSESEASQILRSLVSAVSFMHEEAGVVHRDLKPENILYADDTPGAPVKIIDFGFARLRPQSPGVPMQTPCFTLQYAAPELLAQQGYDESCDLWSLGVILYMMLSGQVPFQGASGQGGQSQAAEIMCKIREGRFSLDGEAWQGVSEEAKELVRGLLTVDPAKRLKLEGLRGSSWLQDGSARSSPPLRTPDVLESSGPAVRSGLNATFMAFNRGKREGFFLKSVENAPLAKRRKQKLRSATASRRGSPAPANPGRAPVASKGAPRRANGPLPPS
Series [11] deals with Mitogen-activated protein kinase 8 (Homo sapiens) (UniProt P45983). The experiment in a line: Inhibition of recombinant human JNK1 at 200 nM using Ulight-CFFKNIVTPRTPPPSQGK-amide as substrate measured after 60 mins by LANCE method relative to control. In a few lines:
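Part of an 85-kinase selectivity panel run by a contract lab, with the test compound at 20 nM and at 200 nM. Each human recombinant kinase's phosphorylation of its peptide substrate was measured following the JAK assay method. Activity is given as percent inhibition.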

The target in series [12] is Hepatocyte growth factor receptor (Homo sapiens) (UniProt P08581). Description: Inhibition of recombinant human c-MET at 200 nM using Ulight-CAGAGAIETDKEYYTVKD as substrate measured after 60 mins by LANCE method relative to control.
Hepatocyte growth factor receptor (Homo sapiens), sequence (P08581 whole entry): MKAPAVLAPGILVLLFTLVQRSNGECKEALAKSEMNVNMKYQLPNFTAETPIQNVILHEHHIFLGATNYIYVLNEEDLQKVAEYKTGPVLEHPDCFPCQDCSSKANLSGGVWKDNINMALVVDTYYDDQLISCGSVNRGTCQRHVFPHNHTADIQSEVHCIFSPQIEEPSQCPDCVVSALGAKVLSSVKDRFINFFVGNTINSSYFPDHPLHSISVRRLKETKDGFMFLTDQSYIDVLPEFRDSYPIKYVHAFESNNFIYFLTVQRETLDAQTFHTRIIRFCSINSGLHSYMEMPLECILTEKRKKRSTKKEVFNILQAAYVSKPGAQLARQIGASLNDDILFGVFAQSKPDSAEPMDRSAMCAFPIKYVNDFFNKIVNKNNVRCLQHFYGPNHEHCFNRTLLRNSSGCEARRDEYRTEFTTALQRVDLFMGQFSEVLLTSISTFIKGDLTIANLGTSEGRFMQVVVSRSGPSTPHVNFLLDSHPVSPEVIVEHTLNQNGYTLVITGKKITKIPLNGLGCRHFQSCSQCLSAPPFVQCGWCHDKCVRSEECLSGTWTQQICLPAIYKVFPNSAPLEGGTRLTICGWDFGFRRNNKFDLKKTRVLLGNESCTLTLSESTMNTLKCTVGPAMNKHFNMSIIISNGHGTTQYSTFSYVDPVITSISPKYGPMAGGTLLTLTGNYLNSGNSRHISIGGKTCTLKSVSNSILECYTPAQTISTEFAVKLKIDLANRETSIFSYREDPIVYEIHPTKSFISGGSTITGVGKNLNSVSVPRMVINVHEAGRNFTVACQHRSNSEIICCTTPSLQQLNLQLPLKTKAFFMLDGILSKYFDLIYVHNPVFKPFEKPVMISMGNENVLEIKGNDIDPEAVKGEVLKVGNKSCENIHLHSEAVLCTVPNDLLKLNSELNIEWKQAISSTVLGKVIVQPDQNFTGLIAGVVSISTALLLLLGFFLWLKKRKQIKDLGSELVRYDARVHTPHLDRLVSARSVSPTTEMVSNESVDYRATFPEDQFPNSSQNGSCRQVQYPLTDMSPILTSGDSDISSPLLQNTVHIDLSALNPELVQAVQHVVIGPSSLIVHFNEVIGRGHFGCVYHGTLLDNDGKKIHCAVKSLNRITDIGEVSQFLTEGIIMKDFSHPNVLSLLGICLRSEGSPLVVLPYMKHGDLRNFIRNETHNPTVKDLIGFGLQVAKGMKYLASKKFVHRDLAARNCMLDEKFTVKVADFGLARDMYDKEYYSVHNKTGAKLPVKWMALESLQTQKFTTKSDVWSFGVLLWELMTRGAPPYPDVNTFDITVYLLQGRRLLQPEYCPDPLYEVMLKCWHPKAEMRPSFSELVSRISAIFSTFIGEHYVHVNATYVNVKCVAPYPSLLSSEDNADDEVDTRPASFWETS
Series [13] addresses Vascular endothelial growth factor receptor 1 (Homo sapiens) (UniProt P17948). The experiment in a line: Inhibition of recombinant human FLT1 at 200 nM using Ulight-TK peptide as substrate measured after 15 mins by LANCE method relative to control. Put shortly: (§1)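 Single-concentration screen within an 85-kinase panel run by a contract lab, with each compound tested at 20 nM and 200 nM. Human recombinant enzymes were used. Activity was quantified as phosphorylation of a peptide substrate read by LANCE time-resolved detection, and inhibition was expressed relative to control, using the same format as the JAK assay.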

Series [14] has as its target Serine/threonine-protein kinase DCLK1 (Homo sapiens) (UniProt O15075). The experiment in a line: Inhibition of recombinant human DCAMKL1 at 200 nM using CREBtide as substrate measured after 60 mins by LANCE method relative to control. Put shortly:
as §1

Structures are written as SMILES.

Vascular endothelial growth factor receptor 3 (Homo sapiens), sequence (P35916 whole entry): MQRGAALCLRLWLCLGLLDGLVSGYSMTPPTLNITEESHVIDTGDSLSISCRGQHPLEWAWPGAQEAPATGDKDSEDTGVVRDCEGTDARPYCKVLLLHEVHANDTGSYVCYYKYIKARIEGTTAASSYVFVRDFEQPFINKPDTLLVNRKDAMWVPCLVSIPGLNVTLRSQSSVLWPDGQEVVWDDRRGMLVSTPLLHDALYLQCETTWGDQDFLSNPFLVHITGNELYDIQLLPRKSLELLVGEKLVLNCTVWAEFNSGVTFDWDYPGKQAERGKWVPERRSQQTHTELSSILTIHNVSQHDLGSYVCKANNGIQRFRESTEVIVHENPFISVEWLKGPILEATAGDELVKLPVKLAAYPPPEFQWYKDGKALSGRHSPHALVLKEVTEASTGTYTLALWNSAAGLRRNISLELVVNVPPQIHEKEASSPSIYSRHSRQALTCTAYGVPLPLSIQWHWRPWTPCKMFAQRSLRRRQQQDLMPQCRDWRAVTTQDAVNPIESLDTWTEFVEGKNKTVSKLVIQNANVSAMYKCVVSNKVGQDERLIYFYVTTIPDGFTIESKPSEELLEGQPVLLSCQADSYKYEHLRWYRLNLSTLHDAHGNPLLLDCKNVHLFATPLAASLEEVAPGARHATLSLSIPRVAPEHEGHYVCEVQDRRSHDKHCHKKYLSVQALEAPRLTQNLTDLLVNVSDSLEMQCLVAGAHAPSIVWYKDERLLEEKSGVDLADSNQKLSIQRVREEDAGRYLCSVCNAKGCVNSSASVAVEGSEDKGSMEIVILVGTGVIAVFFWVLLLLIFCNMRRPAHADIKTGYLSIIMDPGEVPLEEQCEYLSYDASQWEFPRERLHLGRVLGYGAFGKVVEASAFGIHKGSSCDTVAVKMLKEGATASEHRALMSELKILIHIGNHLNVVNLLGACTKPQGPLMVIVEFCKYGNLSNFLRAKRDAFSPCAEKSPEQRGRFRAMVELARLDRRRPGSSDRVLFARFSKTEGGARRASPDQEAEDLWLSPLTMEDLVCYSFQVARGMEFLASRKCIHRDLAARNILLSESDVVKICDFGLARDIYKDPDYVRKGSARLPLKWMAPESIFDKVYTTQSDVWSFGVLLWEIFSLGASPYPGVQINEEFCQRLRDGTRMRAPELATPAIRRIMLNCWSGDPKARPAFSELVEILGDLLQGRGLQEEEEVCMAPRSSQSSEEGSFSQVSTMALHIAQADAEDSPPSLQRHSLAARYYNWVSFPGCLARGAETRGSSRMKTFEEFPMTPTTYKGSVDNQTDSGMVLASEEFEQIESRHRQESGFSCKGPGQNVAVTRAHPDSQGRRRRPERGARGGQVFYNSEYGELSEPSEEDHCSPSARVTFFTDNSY
Mitogen-activated protein kinase 8 (Homo sapiens), sequence (P45983 whole entry): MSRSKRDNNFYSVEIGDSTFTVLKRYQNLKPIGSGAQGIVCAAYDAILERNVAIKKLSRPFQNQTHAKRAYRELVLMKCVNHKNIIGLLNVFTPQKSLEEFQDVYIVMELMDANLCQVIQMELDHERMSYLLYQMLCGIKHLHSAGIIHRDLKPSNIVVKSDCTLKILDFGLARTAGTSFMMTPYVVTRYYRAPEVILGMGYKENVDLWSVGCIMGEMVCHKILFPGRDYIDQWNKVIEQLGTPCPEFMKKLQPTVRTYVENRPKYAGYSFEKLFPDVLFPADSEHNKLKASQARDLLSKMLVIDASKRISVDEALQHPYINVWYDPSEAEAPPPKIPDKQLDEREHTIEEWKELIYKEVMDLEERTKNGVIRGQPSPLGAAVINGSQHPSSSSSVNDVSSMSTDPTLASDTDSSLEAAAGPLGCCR

Regarding `O=C(CCCCCCn1cc(Nc2ncc(Cl)c(Nc3cccc(Cl)c3)n2)cn1)NO`, the IC50 (in general, the midpoint of a concentration-inhibition curve) is 130 nM in [1] and 3.3 nM in [3]. Besides, the Activity is 68.7% in series [2] and 15.3% in series [4].
As to `O=C(CCCCCn1cc(Nc2ncc(Cl)c(Nc3ccc(Cl)cc3)n2)cn1)NO`, the inhibition – broadly, the relative decrease from the control value, in per cent – in series [5] is -1%; in series [6], 38%; in series [8], -3%; in series [9] it was -10%; in series [10], -2%; in series [11], 13%. The inhibition in series [12] worked out at 37%; in series [13], 61%; in series [14], 9%. For the same compound, the IC50 is 80 nM in series [1] and 7.4 nM in series [3]. Also, the MRT last (usually the average time that molecules of a dose stay in the body) in series [7] turned out to be 21.6 min. In addition, the Activity in series [2] came to 60%; in [4], 34.4%.
